AI-2 QS mod: Vibrio harveyi AI-2 quorum sensing modulation; actives 0.4% (n = 300,000); activity change, % at 7.5 µM; Vibrio harveyi JMH597 AI-2 luminescence/OD600 ratio, 9 h; active compounds read low; strain lacks LuxN and CqsS sensors; 0 = neutral-control median; AID 2094; in the data active means activity change below about -75%, passing the limit was not always enough; inconclusive means no clear call, values can overlap the other calls;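 further: luminescence divided by OD600 gain over 9 h not by final OD600 alone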
PP1 inh: counter-screen for PP5 inhibitors: inhibitors of human PP1-alpha | P62136 | purified PP1alpha, OMFP fluorescence | inhibition, % at 6.7 µM | actives 0.9% (n = 320,000) | AID 2235;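 active means inhibition above the mean inhibition of all tested compounds plus 3 SD, computed separately for each screening campaign, cut at about 15% in these data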
Target sequence (P62136 whole entry, looked up): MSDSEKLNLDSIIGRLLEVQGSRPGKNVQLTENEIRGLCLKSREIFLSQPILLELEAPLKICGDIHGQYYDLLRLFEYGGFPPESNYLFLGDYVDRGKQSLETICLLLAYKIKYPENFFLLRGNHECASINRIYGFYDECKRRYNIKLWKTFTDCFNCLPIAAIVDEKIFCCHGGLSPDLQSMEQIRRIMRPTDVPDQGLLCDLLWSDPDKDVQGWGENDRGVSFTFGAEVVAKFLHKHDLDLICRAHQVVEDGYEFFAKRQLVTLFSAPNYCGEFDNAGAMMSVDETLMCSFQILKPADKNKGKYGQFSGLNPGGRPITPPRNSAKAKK
UBC13 polyUb: blocks human UBC13 polyubiquitin chain formation. P61088. TR-FRET. inhibition, % at 20 µM. actives 0.47% (n = 330,000). AID 485273; in the data active means inhibition above about 45%, passing the limit was not always enough; inconclusive means no clear call, values can overlap the other calls
Target sequence (P61088 whole entry, looked up): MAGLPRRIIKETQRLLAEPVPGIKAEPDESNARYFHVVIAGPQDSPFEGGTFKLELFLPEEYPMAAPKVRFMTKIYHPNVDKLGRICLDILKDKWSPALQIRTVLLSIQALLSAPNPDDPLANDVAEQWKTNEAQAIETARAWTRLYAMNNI
pCIP destab: lowers stability of the mouse p/CIP coactivator protein. F442A p/CIP-EGFP cells, EGFP fluorescence, 16 h. actives 0.01% (n = 290,000). decrease of EGFP signal, % at 10 µM;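 active means EGFP signal decrease of at least 30% at 10 µM or well 3 SD below plate mean, unless failing retest; inactive means the rest, including hits failing retest or dose response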
T cruzi repl: T. cruzi replication inhibition | T. cruzi beta-gal in NIH3T3, luminescence, 90 h | inhibition, % (concentration not given with the values) | actives 1.4% (n = 300,000);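 active means mean inhibition across valid replicates above about 55%, limit read from the data; inconclusive means mean below that limit but half or more replicates reach it; inactive means mean below it, under half of replicates reach it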;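 further: signal also drops with host cell toxicity which is not excluded here; higher percent means less beta-gal luminescence so fewer parasites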
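System: Mouse NIH/3T3 fibroblasts infected with β-gal-expressing T. cruzi Tulahuen C4 | Quantity: NIH/3T3 cells, 5,000 per well | Reagent: 5000 reporter trypomastigotes per well | Dosing: Compound pinned at 50 nL/well, DMSO | Schedule: 3 h host attachment, then at least 90 h co-culture | Detection: GalScreen luminescence, 60 min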
Each line names hits and unclear results; the compound was inactive in the other large screens. Shown are actives, neighbours in structure and some others; about 2.8% of the full set was active somewhere.

O=C(Nc1cccc(F)c1)N1CC=C(c2ccc(Cl)cc2)CC1	T cruzi repl 55
COC(=O)/C=C1/SC(=NC(=O)c2ccc(Cl)cc2)NC1=O	none (no result: pCIP destab)
NC(=O)NN=C1C2CCCC1C(c1ccccc1)NC2c1ccccc1 (stereo unspecified)	none
O=C(CCS(=O)(=O)c1ccccc1)N(CCCN1CCOCC1)c1nc2ccc(F)cc2s1	T cruzi repl 63 (no result: pCIP destab)
Cc1c(CCC(=O)NCCCn2ccnc2)c(=O)oc2c(C)c3oc4c(c3cc12)CCCC4	UBC13 polyUb 53
O=C(N/N=C/c1ccc([N+](=O)[O-])o1)c1cc2ccccc2o1	T cruzi repl 64
COc1cc(CN(C)CCc2ccccc2)ccc1OCc1ccccc1	T cruzi repl 63
CC1CCC(C(C)C)C(OC(=O)COC(=O)c2cc(O)ccc2N)C1 (stereo unspecified)	T cruzi repl 70
Cc1ccc(C2C(C(=O)c3cc4ccccc4o3)=C(O)C(=O)N2c2cc(C)on2)cc1 (stereo unspecified)	PP1 inh 21.6
CC1CN(CCCCOc2cccc(Oc3ccccc3)c2)CC(C)O1 (stereo unspecified)	T cruzi repl 55.9
CCNc1nc(NCC)nc(Oc2ccc(OCC)nn2)n1	none
O=C(CSc1ccc(Cl)cc1)NCc1ccco1	none
CCOc1ccc(CN2CCCC(CNC(=O)c3ccc(F)cc3)C2)cc1CO (stereo unspecified)	T cruzi repl 62
CCN1CCN(c2cc(C)c3cc(NC(=O)CCC(=O)Nc4ccc(OC)c(OC)c4)ccc3n2)CC1	none
NC(=O)CC(NC(=O)c1ccc(Br)cc1)c1ccc(N2CCN(c3ccccc3)CC2)c([N+](=O)[O-])c1 (stereo unspecified)	PP1 inh 15.2
COC(=O)c1sc(N2C(=O)C(O)=C(C(=O)c3ccc(C)o3)C2c2ccc(F)cc2)nc1C (stereo unspecified)	PP1 inh 16.7
O=C(N/N=C/c1ccc([N+](=O)[O-])o1)c1cc2c(ccc3ccccc32)o1	none (no result: AI-2 QS mod, PP1 inh, UBC13 polyUb, T cruzi repl)
N#CC1(NC(=O)COC(=O)c2ccc(-c3ccc(O)cc3)cc2)CCCCC1	PP1 inh 16 (no result: AI-2 QS mod, pCIP destab, T cruzi repl)
c1ccc2c(Nc3nnc(-c4ccncc4)s3)cccc2c1	T cruzi repl 57
CCOC(=O)c1c(-c2ccccc2)csc1NC(=O)c1nn(CC)cc1Br	T cruzi repl 63
O=[N+]([O-])c1nn(-c2ccccc2)[n+]([O-])c1N1CCN(c2ccccc2)CC1	T cruzi repl 85
CN(CCO)c1cc(NCCCN2CCC(Cc3ccccc3)CC2)c2nonc2c1[N+](=O)[O-]	T cruzi repl 65
COc1ccc2c(c1)c(CC(=O)Nc1cc(C)ccc1C)c(C)n2C(=O)c1ccc(Cl)cc1	T cruzi repl 60
O=C(N/N=C/c1ccc([N+](=O)[O-])o1)c1ccncc1	AI-2 QS mod inconclusive
O=C(Nc1ccccc1)c1ncoc1-c1ccc(Cl)cc1	none (no result: T cruzi repl)
Nc1cc(C(=O)OCC(=O)Nc2ccc(N3CCOCC3)cc2)ccc1Cl	none (no result: AI-2 QS mod, pCIP destab, T cruzi repl)
O=C(O)C1CCN(C(=O)CSc2nc3cc(Cl)ccc3c(=O)n2Cc2ccccc2)CC1	none (no result: AI-2 QS mod)
Cc1occc1C(=O)Nc1nnc(C(F)(F)F)s1	none
C[C@@H]1CC[C@]2(O[C@@H](CCO)C[C@@H](O)[C@@H]2O)O1	none
O=C(OCC(=O)N1CCN(c2ccccc2)CC1)c1ccc(Cl)cc1[N+](=O)[O-]	none (no result: pCIP destab)
CCN(CC)C(=O)Oc1ccc(Cl)c2cccnc12	none
N#Cc1c(-c2cccs2)cc(-c2cccnc2)nc1N	none
Cc1ccc([N+](=O)[O-])cc1N(CC(=O)Nc1ccc(S(=O)(=O)Nc2cccc(C(F)(F)F)c2)cc1)S(C)(=O)=O	T cruzi repl 61
COc1cc(CN2CCCC(C(=O)c3ccc(C(C)(C)C)cc3)C2)cc(OC)c1O (stereo unspecified)	none
Cn1c(C(=O)OC(C(=O)NC2CCCC2)c2cccnc2)cc2sccc21 (stereo unspecified)	T cruzi repl 65
COc1ccc(CN2CCCC(C(=O)c3ccc(Cl)cc3)C2)cc1Cn1cccn1 (stereo unspecified)	T cruzi repl 64
COCCn1nnnc1C(c1ccc(OC)c(OC)c1)N1CCN(c2nc3ccccc3s2)CC1 (stereo unspecified)	none
CCc1ccc2[nH]c(=O)c(CN(CCN(C)C)C(=O)Nc3ccccc3OC)cc2c1	none
O=C(NCCc1ccc(Cl)cc1)C(=O)c1c[nH]c2ccccc12	none
O=[N+]([O-])c1ccc(NCCNCCOc2nonc2-c2ccccc2)c([N+](=O)[O-])c1	none
CN1CCc2nc(SCC(=O)Nc3ccc(OC(F)(F)F)cc3)c(C#N)c(-c3cccs3)c2C1	none
O=[N+]([O-])c1nn(-c2ccc3c(c2)OCCO3)n(O)c1=NCCC1=CCCCC1	T cruzi repl 94
CCc1ccc(-c2nc(SCC(=O)N(CC)C3CCS(=O)(=O)C3)n[nH]2)cc1 (stereo unspecified)	none (no result: pCIP destab)
Cn1nc2c3ccccc3n(Cc3ccc(F)cc3)c2nc1=S	none
COC(=O)C1=CN(Cc2ccc(OC)c(OC)c2)C=C(C(=O)OC)C1c1cccc(OC)c1OC	T cruzi repl 61.3
COc1ccccc1C(=O)Nn1c(C2CCC2)nc2ccccc2c1=O	T cruzi repl 56
Cc1nn(C(C)C(=O)NCCN2CCCCCC2)c(=O)c2nn(-c3ccccc3)c(C)c12 (stereo unspecified)	none
COCCn1c(SCC(=O)NNC(=O)c2cc(Cl)ccc2OC)nnc1-c1ccncc1	none (no result: AI-2 QS mod, pCIP destab, T cruzi repl)
COc1ccc(CNC(=O)c2ccc3c(c2)N(C)C(=O)CS3=O)cc1 (stereo unspecified)	none
CC(=O)c1cccc(NC(=O)C2CC(=O)N(C3CCCC3)C2)c1 (stereo unspecified)	none (no result: AI-2 QS mod, PP1 inh, pCIP destab, T cruzi repl)
O=C1/C(=C/c2ccccc2)SC(=S)N1CC(=O)N1CCCCC1c1cccnc1 (stereo unspecified)	PP1 inh 17
COc1ccccc1N(C(=O)c1snc(C(N)=O)c1N)C(C(=O)NC1CCCC1)c1ccco1 (stereo unspecified)	none
CCOC(=O)C1=C(CC)Nc2ccccc2N/C1=N\S(=O)(=O)c1ccccc1OC	none (no result: AI-2 QS mod, pCIP destab, T cruzi repl)
COCCNC(=S)N/N=C(\C)c1ccc(O)cc1	none
O=C(Cn1c(=O)c(=O)n(Cc2ccccc2)c2ccc(Cl)cc21)NCC1CCCO1 (stereo unspecified)	none
CC(=O)N(C(C)=O)c1nc(-c2ccccc2)cn1/N=C/c1cccc([N+](=O)[O-])c1	none
Cc1ccc2[nH]c(C(=O)N/N=C/c3ccccc3O)c(C)c2c1	T cruzi repl 70
O=[N+]([O-])c1ccc(-n2nnnc2-c2ccccc2)cc1	none
Cc1cccc(NC(=S)/N=C(\N)Nc2nc(C)c3ccc(C)cc3n2)c1	T cruzi repl 60
Cc1nn(S(=O)(=O)c2ccc(Cl)cc2)c(C)c1Sc1ccc([N+](=O)[O-])cc1	T cruzi repl 61.7 (no result: UBC13 polyUb)
COc1ccc(-n2c(SCC(=O)Nc3cc(C)on3)nc3c([nH]c4ccccc43)c2=O)cc1OC	none
O=C(Nn1c(-c2ccncc2)nc2ccccc2c1=O)c1ccc(Br)cc1	T cruzi repl 67
COc1ccccc1NC(=O)C(=O)/C=C(\O)c1ccccc1	none
Cc1cc(C)nc(NC(=NCCc2c[nH]c3ccccc23)NC(=O)C(C)(C)C)n1	T cruzi repl 60.8 (no result: AI-2 QS mod)
COC(=O)c1cc(C(=O)c2ccc(Cl)cc2)n2c(=O)/c(=C\N(C)C)sc12	none
CN(C)CCN(C(=O)c1ccc2ccccc2c1)c1nc2ccc(Br)cc2s1	none
CCOc1ccc(/C(O)=C2/C(=O)C(=O)N(c3ccccn3)C2c2ccc(C)cc2)c(C)c1 (stereo unspecified)	PP1 inh 17
O=C1c2cccc3cc([N+](=O)[O-])cc(c23)C(=O)N1CC1CCCO1 (stereo unspecified)	none
O=C(Nc1ncc(S(=O)(=O)c2ccc([N+](=O)[O-])cc2)s1)c1cccc2ccccc12	T cruzi repl 57.8

Source: PubChem (several laboratories)
